# Assay results as given in ChEMBL document CHEMBL4014335, “Activation of Phenyl 4-(2-Oxo-3-alkylimidazolidin-1-yl)benzenesulfonates Prodrugs by CYP1A1 as New Antimitotics Targeting Breast Cancer Cells” (J Med Chem, 2017).
# Activity calls are given as the source filed them. The rule behind the calls is not given here.
# Columns and labels:
# [1] = tested on: MCF7; assay: Cell cycle arrest in human MCF7 cells assessed as accumulation at G2/M phase at 8 nM after 24 hrs by DAPI-staining based FACS analysis (reference value: 22.3%); type: functional
# [2] = tested on: MCF7; assay: Cell cycle arrest in human MCF7 cells assessed as accumulation at S phase at 8 nM after 24 hrs by DAPI-staining based FACS analysis (reference value: 10.6%); type: functional
# [3] = tested on: MDA-MB-468; assay: Cell cycle arrest in human MDA-MB-468 cells assessed as accumulation at G0/G1 phase at 50 nM after 24 hrs by DAPI-staining based FACS analysis (reference value: 63.3%); type: functional
# [4] = species on record: Homo sapiens; assay: Destabilization of microtubule network in human MDA-MB-468 cells at 50 nM after 24 hrs by fluorescence microscopic analysis; type: cell-based
# [5] = tested on: M21; assay: Antiproliferative activity against human M21 cells after 48 hrs by SRB assay; type: functional, cell-based; settings: M21, 48 h
# In short: (§1)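 SRB assay run as in the NCI screen with slight modifications. Seeding: HT-29 5.0 x 10^3, M21 3.5 x 10^3, MCF7 7.5 x 10^3 cells; cells preincubated 24 h. Drug in DMSO added at 0.75 to 1.0 x 10^5 nM for 48 h. TCA fixation, sulforhodamine B staining, absorbance 530-565 nm. At least two experiments in triplicate; runs accepted only when relative SD < 10%.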
# [6] = tested on: MCF7; assay: Cell cycle arrest in human MCF7 cells assessed as accumulation at subG1 phase at 50 nM after 24 hrs by DAPI-staining based FACS analysis (reference value: 1.4%); type: functional
# [7] = tested on: MCF7; assay: Antiproliferative activity against human MCF7 cells after 48 hrs by SRB assay; type: functional, cell-based; settings: MCF7, 48 h; in short: as §1
Compound,Activity [1] [%],Activity [2] [%],Activity [3] [%],Activity [4],IC50 [5] [nM],Activity [6] [%],IC50 [7] [nM]
COc1cc(OS(=O)(=O)c2ccc(N3CCNC3=O)cc2)cc(OC)c1OC,44.1,10.7,,,,,
CCCCN1CCN(c2ccc(S(=O)(=O)Oc3cc(OC)c(OC)c(OC)c3)cc2)C1=O,,,13.2,Active,3800,4.3,10
